Measured values: the M2OR odorant receptor database

molecular target: T1, UniProt Q8VGC6; conditions: stereoisomer not certain
T1 sequence (whole entry): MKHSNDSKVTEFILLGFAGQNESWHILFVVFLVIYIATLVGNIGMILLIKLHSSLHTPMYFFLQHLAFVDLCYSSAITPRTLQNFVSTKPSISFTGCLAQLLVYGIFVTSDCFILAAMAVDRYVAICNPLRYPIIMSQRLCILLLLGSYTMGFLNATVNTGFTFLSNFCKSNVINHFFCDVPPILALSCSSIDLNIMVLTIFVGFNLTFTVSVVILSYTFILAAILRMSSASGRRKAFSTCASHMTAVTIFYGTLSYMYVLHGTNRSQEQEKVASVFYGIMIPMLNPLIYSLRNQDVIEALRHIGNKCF
Procedure, shortened: (§1)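 Values were gathered from published papers (main text and supplementary material), with extra details requested from the original authors when needed, and checked for typos and inconsistencies. Each receptor–molecule pair is called responsive (active) if the original authors judged the measured signal statistically different from baseline, and non-responsive (inactive) otherwise. Assay methods varied by source, often transient mammalian cell-line luciferase assays. Recorded details include cell line, G-protein, co-transfected protein and tags.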

Row | SMILES | odorant receptor agonist call
1 | COc1ccc(C=O)cc1 | inactive
2 | CC(C=O)Cc1ccc2c(c1)OCO2 (stereo unspecified) | active
3 | C=CCOC(=O)Cc1ccccc1 | active
4 | O=c1cc(O)c2ccccc2o1 | inactive
5 | O=Cc1ccc2c(c1)OCO2 | inactive
6 | CCCCCCC(Br)C(=O)O (stereo unspecified) | inactive
7 | C=C(C)C1CC=C(C=O)CC1 (stereo unspecified) | inactive
8 | CCCCC(Br)C(=O)O (stereo unspecified) | inactive
9 | Oc1ccccc1Br | inactive
10 | CSSC | inactive

molecular target: T2, UniProt Q8VGD7; conditions: stereoisomer not certain
T2 sequence (whole entry): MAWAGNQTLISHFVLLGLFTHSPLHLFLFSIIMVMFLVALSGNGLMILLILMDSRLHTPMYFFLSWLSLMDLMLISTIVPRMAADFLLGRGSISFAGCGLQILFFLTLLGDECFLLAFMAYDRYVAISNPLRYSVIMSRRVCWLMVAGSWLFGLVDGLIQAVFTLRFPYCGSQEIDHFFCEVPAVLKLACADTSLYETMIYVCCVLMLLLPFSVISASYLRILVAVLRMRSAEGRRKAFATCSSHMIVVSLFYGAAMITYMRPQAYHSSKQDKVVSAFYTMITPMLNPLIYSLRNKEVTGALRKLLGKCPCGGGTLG
Procedure, shortened: as §1

Row | SMILES | odorant receptor agonist call
11 | CCC1CCC(=O)O1 (stereo unspecified) | inactive
12 | C=CCc1ccccc1 | inactive
13 | C=CCOC(=O)Cc1ccccc1 | inactive
14 | O=c1cc(O)c2ccccc2o1 | inactive

molecular target: T3, UniProt Q8VGH1; conditions: stereoisomer not certain
T3 sequence (whole entry): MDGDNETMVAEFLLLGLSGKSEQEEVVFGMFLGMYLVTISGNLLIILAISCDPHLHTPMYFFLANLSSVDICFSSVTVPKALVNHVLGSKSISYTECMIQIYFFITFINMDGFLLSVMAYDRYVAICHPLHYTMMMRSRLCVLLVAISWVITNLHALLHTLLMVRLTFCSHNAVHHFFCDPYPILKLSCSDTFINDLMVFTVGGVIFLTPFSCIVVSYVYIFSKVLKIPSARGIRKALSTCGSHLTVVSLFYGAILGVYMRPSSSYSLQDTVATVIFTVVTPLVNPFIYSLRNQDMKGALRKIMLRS
Procedure, shortened: as §1

Row | SMILES | odorant receptor agonist call
15 | CCC1CCC(=O)O1 (stereo unspecified) | inactive
16 | C=CCc1ccccc1 | inactive
17 | C=CCOC(=O)Cc1ccccc1 | inactive
18 | O=c1cc(O)c2ccccc2o1 | inactive

molecular target: T4, UniProt Q8VGJ1; conditions: stereoisomer not certain
T4 sequence (whole entry): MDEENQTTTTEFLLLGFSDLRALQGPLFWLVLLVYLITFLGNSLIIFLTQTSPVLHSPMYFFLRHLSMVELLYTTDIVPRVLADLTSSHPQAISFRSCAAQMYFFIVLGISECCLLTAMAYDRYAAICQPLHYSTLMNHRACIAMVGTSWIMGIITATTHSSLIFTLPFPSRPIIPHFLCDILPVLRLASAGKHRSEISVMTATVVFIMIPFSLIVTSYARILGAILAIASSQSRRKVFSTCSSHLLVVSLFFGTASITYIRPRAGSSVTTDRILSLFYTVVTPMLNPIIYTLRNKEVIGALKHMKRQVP
Procedure, shortened: as §1

Row | SMILES | odorant receptor agonist call
19 | CCC1CCC(=O)O1 (stereo unspecified) | inactive
20 | C=CCc1ccccc1 | inactive
21 | C=CCOC(=O)Cc1ccccc1 | inactive
22 | O=c1cc(O)c2ccccc2o1 | inactive

molecular target: T5, UniProt Q8VGJ3; conditions: stereoisomer not certain
T5 sequence (whole entry): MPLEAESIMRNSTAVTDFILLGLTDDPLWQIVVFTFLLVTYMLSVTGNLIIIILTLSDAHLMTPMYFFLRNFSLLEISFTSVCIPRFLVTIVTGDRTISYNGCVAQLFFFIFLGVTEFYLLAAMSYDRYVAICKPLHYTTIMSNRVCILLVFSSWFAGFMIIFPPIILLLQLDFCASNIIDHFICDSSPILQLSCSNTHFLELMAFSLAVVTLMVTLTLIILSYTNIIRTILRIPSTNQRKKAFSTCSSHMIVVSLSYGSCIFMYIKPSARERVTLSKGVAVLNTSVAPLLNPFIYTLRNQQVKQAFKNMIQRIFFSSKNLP
Procedure, shortened: as §1

Row | SMILES | odorant receptor agonist call
23 | Cc1ccc(OC(=O)Cc2ccccc2)cc1 | inactive
24 | O=CC=Cc1ccccc1 | inactive
25 | OCc1ccc2c(c1)OCO2 | inactive
26 | O=Cc1ccccc1 | active
27 | COc1ccc(C=O)cc1 | inactive
28 | CC(C=O)Cc1ccc2c(c1)OCO2 (stereo unspecified) | inactive
29 | C=CCOC(=O)Cc1ccccc1 | inactive
30 | O=c1cc(O)c2ccccc2o1 | inactive
31 | O=Cc1ccc2c(c1)OCO2 | inactive
32 | CCCCCCC(Br)C(=O)O (stereo unspecified) | inactive
33 | C=C(C)C1CC=C(C=O)CC1 (stereo unspecified) | inactive
34 | CCCCC(Br)C(=O)O (stereo unspecified) | inactive
35 | Oc1ccccc1Br | inactive
36 | CSSC | inactive

molecular target: T6, UniProt Q8VGJ5; conditions: stereoisomer not certain
T6 sequence (whole entry): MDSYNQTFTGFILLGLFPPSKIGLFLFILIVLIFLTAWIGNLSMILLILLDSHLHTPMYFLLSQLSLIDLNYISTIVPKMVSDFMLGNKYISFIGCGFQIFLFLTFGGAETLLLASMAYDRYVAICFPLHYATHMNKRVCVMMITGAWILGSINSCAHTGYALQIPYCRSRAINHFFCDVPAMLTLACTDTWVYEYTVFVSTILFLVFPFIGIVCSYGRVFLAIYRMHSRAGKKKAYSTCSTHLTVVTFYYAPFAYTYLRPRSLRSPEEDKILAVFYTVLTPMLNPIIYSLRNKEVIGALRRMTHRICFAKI
Procedure, shortened: as §1

Row | SMILES | odorant receptor agonist call
37 | CCC1CCC(=O)O1 (stereo unspecified) | active
38 | C=CCc1ccccc1 | inactive
39 | C=CCOC(=O)Cc1ccccc1 | active
40 | O=c1cc(O)c2ccccc2o1 | inactive

molecular target: T7, UniProt Q8VGL0; conditions: stereoisomer not certain
T7 sequence (whole entry): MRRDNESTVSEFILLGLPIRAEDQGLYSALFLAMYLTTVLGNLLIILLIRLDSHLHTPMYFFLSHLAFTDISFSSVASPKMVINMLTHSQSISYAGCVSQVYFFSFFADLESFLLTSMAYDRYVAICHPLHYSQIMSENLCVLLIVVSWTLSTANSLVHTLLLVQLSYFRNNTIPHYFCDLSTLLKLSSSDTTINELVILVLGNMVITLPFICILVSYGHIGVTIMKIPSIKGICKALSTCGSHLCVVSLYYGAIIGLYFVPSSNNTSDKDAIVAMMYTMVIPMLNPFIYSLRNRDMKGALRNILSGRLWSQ
Procedure, shortened: as §1

Row | SMILES | odorant receptor agonist call
41 | Cc1ccc(OC(=O)Cc2ccccc2)cc1 | inactive
42 | CCC1CCC(=O)O1 (stereo unspecified) | inactive
43 | O=CC=Cc1ccccc1 | inactive
44 | OCc1ccc2c(c1)OCO2 | inactive
45 | C=CCc1ccccc1 | inactive
46 | O=Cc1ccccc1 | inactive
47 | COc1ccc(C=O)cc1 | inactive
48 | CC(C=O)Cc1ccc2c(c1)OCO2 (stereo unspecified) | inactive
49 | C=CCOC(=O)Cc1ccccc1 | inactive
50 | O=c1cc(O)c2ccccc2o1 | inactive
51 | O=Cc1ccc2c(c1)OCO2 | inactive
52 | CCCCCCC(Br)C(=O)O (stereo unspecified) | inactive
53 | C=C(C)C1CC=C(C=O)CC1 (stereo unspecified) | inactive
54 | CCCCC(Br)C(=O)O (stereo unspecified) | inactive
55 | Oc1ccccc1Br | inactive
56 | CSSC | inactive
